Assay outcomes as filed in PubChem BioAssay.
MITF TRPM1 HTS – increases MITF-driven TRPM1 promoter luciferase signal; SK-MEL-5 TRPM1-promoter luciferase, 24 h; % of positive control, neutral wells = 0; activation, % at 12.5 µM; actives 0.75% (n = 300,000);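 active means mean activation of at least 80% with every replicate also reaching 80%; inconclusive means mean reaches 80% but some replicate falls short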
NSD2 inh – blocks human histone methyltransferase NSD2; actives 0.54% (n = 310,000); inhibition, % at 12.5 µM; NSD2 peptide methylation, AlphaScreen, 120 min; in the data active means inhibition above about 50%
Target sequence (O96028 whole entry, looked up): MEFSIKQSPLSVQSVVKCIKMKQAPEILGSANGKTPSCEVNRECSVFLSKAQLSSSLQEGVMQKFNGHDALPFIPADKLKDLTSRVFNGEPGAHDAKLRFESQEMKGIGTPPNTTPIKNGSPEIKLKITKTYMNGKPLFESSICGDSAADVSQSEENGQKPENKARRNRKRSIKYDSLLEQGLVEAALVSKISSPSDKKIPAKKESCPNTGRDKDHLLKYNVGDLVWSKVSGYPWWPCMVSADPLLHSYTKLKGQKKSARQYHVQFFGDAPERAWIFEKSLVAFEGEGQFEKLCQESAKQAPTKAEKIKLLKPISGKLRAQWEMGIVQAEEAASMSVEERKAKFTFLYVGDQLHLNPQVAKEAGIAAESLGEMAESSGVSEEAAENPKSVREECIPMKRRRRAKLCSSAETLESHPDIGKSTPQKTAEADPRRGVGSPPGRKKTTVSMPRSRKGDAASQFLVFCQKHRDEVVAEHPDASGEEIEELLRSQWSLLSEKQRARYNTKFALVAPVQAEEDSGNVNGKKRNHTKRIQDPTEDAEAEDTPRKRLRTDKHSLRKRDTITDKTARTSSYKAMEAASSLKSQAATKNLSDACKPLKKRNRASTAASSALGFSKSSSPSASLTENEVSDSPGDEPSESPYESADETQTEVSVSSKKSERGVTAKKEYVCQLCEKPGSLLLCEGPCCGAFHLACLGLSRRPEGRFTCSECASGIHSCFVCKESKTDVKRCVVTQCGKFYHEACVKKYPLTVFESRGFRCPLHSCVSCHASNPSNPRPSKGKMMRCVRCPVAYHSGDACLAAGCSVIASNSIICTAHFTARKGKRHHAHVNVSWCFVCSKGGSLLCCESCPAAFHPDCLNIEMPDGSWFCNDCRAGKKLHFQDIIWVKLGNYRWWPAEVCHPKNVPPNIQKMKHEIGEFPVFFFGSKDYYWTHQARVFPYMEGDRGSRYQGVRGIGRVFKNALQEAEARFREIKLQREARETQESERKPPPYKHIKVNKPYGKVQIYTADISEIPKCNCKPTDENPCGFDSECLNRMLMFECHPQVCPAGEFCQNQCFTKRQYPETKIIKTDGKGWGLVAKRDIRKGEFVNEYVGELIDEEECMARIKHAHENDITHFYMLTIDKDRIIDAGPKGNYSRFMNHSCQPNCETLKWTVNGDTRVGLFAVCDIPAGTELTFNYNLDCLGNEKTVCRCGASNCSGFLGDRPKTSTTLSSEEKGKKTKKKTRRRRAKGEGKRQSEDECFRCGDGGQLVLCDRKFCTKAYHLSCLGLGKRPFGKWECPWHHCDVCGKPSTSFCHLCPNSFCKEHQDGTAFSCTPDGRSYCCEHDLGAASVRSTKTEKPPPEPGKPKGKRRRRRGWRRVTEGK
esBAF inh – blocks esBAF chromatin remodeling in mouse ES cells; Bmi1-luciferase knock-in reporter, 24 h; 100% = twice the neutral-well signal; reporter increase, % at 12.5 µM; actives 2% (n = 350,000); in the data active means activation above about 40%; inconclusive means no clear call, values can overlap the other calls;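 further: a rise in the Bmi1 reporter signal indicates esBAF inhibition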
Wnt bcat act – Wnt/beta-catenin pathway activation; Wnt/beta-catenin reporter cell assay, activator, plate reader; activation, % at 9.35 µM; actives 1.2% (n = 300,000); AID 743398; in the data active means activation above about 30%, passing the limit was not always enough; inconclusive means no clear call, values can overlap the other calls
Xi reactivation – activators of X-chromosome reactivation in mouse fibroblasts; XiGFP mouse fibroblasts, % GFP-positive cells imaging, 3 d; cells co-treated with 5-aza-dC sensitizer; scaled so ellipticine positive control = 100%; activation, % at 7.58 µM; actives 0.055% (n = 360,000);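 active means mean normalized replicate activation at least 10% and every replicate at or above 10%; inconclusive means only one of the two criteria met; inactive means mean below 10% and not all replicates reach 10%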
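Assay system: SV40-immortalized XiGFP fibroblast cells, line 68-5-11; buffer or medium: DMEM plus 5-aza-dC sensitizer; compound: one concentration, pinned; timing: compounds 3 days, fix/stain 15 min at room temperature; benchmarks: positive control ellipticine, 6 µM final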
CASP6 VEID inh – blocks human caspase-6 cleavage activity | actives 0.53% (n = 350,000) | P55212 | purified caspase-6, Z-VEID-R110 cleavage fluorescence | inhibition, % at 12.5 µM;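 active means mean inhibition across replicates at least about 35%, with every replicate also reaching that limit, limit read from the data; inconclusive means only one of the two criteria met; inactive means neither criterion met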
A number is an active result; i = inactive; ? = inconclusive; nt = not tested or not shown. Rows were chosen to be rich in hits. Some 3% of all compounds tested hit in one or more screens of this group.

SMILES	MITF TRPM1 HTS	NSD2 inh	esBAF inh	Wnt bcat act	Xi reactivation	CASP6 VEID inh
COc1ccc2c3c([nH]c2c1)[C@H](CO)N(C(=O)Nc1ccc(F)cc1)CC31CCN(CC2CC2)CC1	nt	nt	nt	nt	i	i
C/C(NC(=O)c1cccs1)=C1\C(=O)C[C@@H]2[C@H]1C2(C)C	i	i	43.6	i	nt	nt
COCC(=O)N1[C@H](CO)[C@@H](c2ccccc2)C12CN(C(=O)NC1CCCCC1)C2	nt	nt	nt	nt	i	i
C=CCn1c(-c2ccc(Cl)cc2)c[nH]c1=S	i	i	i	i	nt	nt
Cc1ccc(NC(=O)Nc2cccs2)c(Cl)c1	i	i	nt	55	nt	nt
O=C(Nc1ccc2c(c1)CCC2)Nc1ccc2c(c1)OCO2	i	i	53.2	50.0	i	i
Cc1cc(C)n(-c2nc3ccccc3c(=O)n2OCC(=O)N(C)C)n1	i	nt	i	nt	nt	nt
C[C@H](CO)N1C[C@H](C)[C@@H](CN(C)C(=O)C2CC2)Oc2ncc(C#CC3(O)CCCC3)cc2C1=O	nt	nt	nt	nt	i	nt
COC(=O)c1c(C)oc2c1cc(NS(=O)(=O)c1ccc(C(=O)O)cc1)c1ccccc12	i	nt	i	i	i	42
COc1ccc(SC[C@H](CC(C)C)N2CCN(C)CCC2=O)cc1	i	nt	i	i	i	i
COc1ccc(CCNC(=O)c2cc(-c3ccco3)on2)cc1OC	i	i	nt	103.4	i	i
O=C(NC1CCCCC1)c1cc(-c2ccc(O)cc2)on1	93	i	42	i	i	i
C[C@@H]1CCCCO[C@@H](CN(C)C)[C@H](C)CN([C@@H](C)CO)C(=O)c2cc(N(C)C)ccc2O1	nt	nt	nt	nt	i	i
COc1ccc(C(=O)c2ccc(OC)c(OC)c2)cc1OC	i	i	nt	i	nt	nt
O=Cc1ccc(Oc2nc(Cl)ncc2F)cc1	nt	i	i	i	i	42
Cc1ccc2c(COC(=O)c3ccccc3Cl)cc(=O)oc2c1	180.8	i	70.9	i	i	i
CCCc1cc(C(=O)NC2CCCCC2)no1	i	nt	43	33	i	i
O=C(Nc1nc(-c2ccccc2)cs1)c1ccco1	nt	i	nt	43	i	i
Cc1cc(C)cc(N(CC(=O)NC(C)C)C(=O)CCC(=O)Nc2ccccn2)c1	nt	i	i	i	i	45
C[C@@H]1CN([C@@H](C)CO)C(=O)c2cc(NC(=O)c3ccccc3)ccc2O[C@@H](C)CCCCO[C@H]1CN(C)Cc1ccccc1	nt	nt	i	nt	i	nt
CCOc1ccc(/C=N/n2cc(-c3ccccc3)[nH]c2=S)cc1	i	i	45	i	i	i
O=C(Nc1ccccc1)c1cc(C2CCCN(C(=O)CCc3ccccc3)C2)on1 (stereo not drawn)	nt	i	64.3	i	i	i
N#Cc1ccsc1NC(=O)COC(=O)c1ccc(NC(N)=O)cc1	87.2	i	47.6	i	i	i
Cc1ccsc1C(=O)NCCc1c[nH]c2ccccc12	i	i	49.9	i	i	i
O=C(Cn1cnc2ccccc2c1=O)c1ccc2ccccc2c1	i	i	i	nt	nt	nt
SMILES	MITF TRPM1 HTS	NSD2 inh	esBAF inh	Wnt bcat act	Xi reactivation	CASP6 VEID inh
C[C@@H](NC(=O)[C@H]1[C@H](CO)[C@H]2Cn3c(ccc(C4=CCCCC4)c3=O)[C@@H]1N2)c1ccccc1	nt	nt	i	nt	i	i
O=C(N/N=C\c1ccc(Cl)s1)c1cccs1	i	i	72.3	nt	nt	nt
C[C@H]1CCCCO[C@H](CN(C)C(=O)c2ccccc2)[C@@H](C)CN([C@@H](C)CO)C(=O)c2cc(NC(=O)Nc3ccc4c(c3)OCO4)ccc2O1	nt	nt	i	nt	i	i
O=C(NCC[C@@H]1CC[C@@H](NS(=O)(=O)c2ccccc2)[C@H](CO)O1)c1ccc2c(c1)OCO2	nt	nt	i	nt	i	i
C[C@@H]1CN([C@H](C)CO)C(=O)c2cc(NC(=O)CCN3CCOCC3)ccc2O[C@H]1CN(C)S(C)(=O)=O	nt	nt	i	nt	i	i
COc1cc(/C=N/Nc2nc3ccccc3o2)cc(OC)c1O	nt	i	i	nt	nt	nt
CCOc1cccc2cc(C(=O)N3CC(C)OC(C)C3)c(=O)oc12 (stereo not drawn)	i	i	i	i	i	i
Cc1ccc(NC(=O)c2sccc2C)nc1	i	i	i	52	i	i
CCCOC1CCCN(C(=O)c2cc(COc3c(F)cccc3F)on2)C1 (stereo not drawn)	i	i	88.8	i	i	i
Cc1ccc(NC(=O)c2cc(-c3cc(Cl)ccc3O)n[nH]2)cc1C	i	i	i	i	i	i
COc1cccc(NC(=O)CN(C)C(=O)c2csc3c2CCCC3)c1	i	i	i	i	i	i
COc1ccc2c3c([nH]c2c1)[C@@H](CO)N(C(=O)C1CCC1)CC31CCN(S(C)(=O)=O)CC1	nt	nt	nt	nt	i	i
CCCCC(=O)Nc1nc2ccc3nc(C)sc3c2s1	i	nt	i	i	i	i
COc1cc(CNc2ccc3[nH]c(=O)[nH]c3c2)ccc1OCc1ccccc1	nt	i	i	i	i	i
C[C@@H]1CN([C@H](C)CO)C(=O)c2cc(C#Cc3cccnc3)cnc2O[C@H]1CN(C)C(=O)CC1CC1	nt	nt	i	nt	i	i
CC(=O)OCC1=C(C(=O)O)N2C(=O)[C@@H](NC(=O)CSc3ccncc3)[C@H]2SC1	i	i	nt	i	i	38.4
C[C@H](NC(=O)C[C@@H]1CC[C@@H](NC(=O)C2CCOCC2)[C@H](CO)O1)c1ccccc1	nt	nt	i	nt	i	i
CCOC(=O)c1c(C)[nH]c(C(=O)OCC(=O)c2ccccc2)c1C	121.5	i	44.7	49.3	i	i
Cc1ccc(-c2noc(-c3ccccc3C(=O)N3CCOCC3)n2)cc1	i	i	i	i	nt	i
CC(=O)N(C)C[C@H]1Oc2ccccc2C(=O)N(C)C[C@H]1C	nt	nt	nt	nt	i	nt
Cc1ccc(C(=O)COC(=O)c2cccc([N+](=O)[O-])c2)s1	i	i	46.4	i	i	i
COc1cccc(NC(=O)Nc2ccc3c(c2)OCO3)c1	i	i	61.3	40.4	i	i
CC(C)(C)NC(=O)C(=O)NN=C1CCCCCCCCCCC1	i	i	nt	i	i	60
Cc1ccc(NC(=O)C2C3CCCCC32)cc1[N+](=O)[O-] (stereo not drawn)	i	i	42.1	i	i	i
O=C(c1ccccn1)c1ccc2ccccc2n1	nt	i	nt	44	i	i
Cc1ccc2c(COC(=O)c3ccc(C)c(C)c3)cc(=O)oc2c1	i	i	45.6	i	i	i
Cc1ccc(S(=O)(=O)Oc2ccc(N3C(=O)C4C5CCC(C5)C4C3=O)cc2)cc1 (stereo not drawn)	i	i	nt	i	i	i
CSCCC(NS(=O)(=O)c1ccccc1F)C(=O)NCC(C)(C)N1CCOCC1 (stereo not drawn)	i	i	i	i	i	54
O=C(Cc1ccc(Cl)cc1)c1ccc(O)cc1	i	nt	nt	i	i	i
C[C@@H]1CN([C@@H](C)CO)C(=O)c2cc(C#Cc3ccccc3F)cnc2O[C@@H]1CN(C)C(=O)C1CCC1	nt	nt	i	nt	i	i
